Compound activity: PubChem BioAssay, The Scripps Research Institute Molecular Screening Center
Hits are enriched below; roughly 2.5% of the tested compounds scored in any of these assays.
TCR CD3 inh – inhibitors of human TCR-CD3 interaction, primary screen, biochemical, fluorescence, TAMRA-labeled TCR probe | T-cell receptor (TCR) | actives 0.37% (n = 360,000) | inhibition, % at 9.4 µM; in the data active means inhibition above about 19%;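 further: recombinant mutant TCR 2C K166C tagged with TAMRA read by polarization; 0% = receptor in buffer alone and 100% = receptor with positive control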
SIAE primary – human SIAE inhibitors, primary screen, biochemical, fluorescence polarization, FP-Rh probe, 1536-well HTS; inhibition, % at 9.66 µM; SIAE FP-Rh probe binding; actives 0.69% (n = 370,000); Sialate O-acetylesterase (Homo sapiens), Q9HAT2;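 active means inhibition above a cutoff: mean of compounds within the control limits plus 3 SD of those, cut at about 17% in these data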;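 further: 0% = plate median of compound wells and 100% = probe without SIAE protein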
Target sequence (Q9HAT2 whole entry, looked up): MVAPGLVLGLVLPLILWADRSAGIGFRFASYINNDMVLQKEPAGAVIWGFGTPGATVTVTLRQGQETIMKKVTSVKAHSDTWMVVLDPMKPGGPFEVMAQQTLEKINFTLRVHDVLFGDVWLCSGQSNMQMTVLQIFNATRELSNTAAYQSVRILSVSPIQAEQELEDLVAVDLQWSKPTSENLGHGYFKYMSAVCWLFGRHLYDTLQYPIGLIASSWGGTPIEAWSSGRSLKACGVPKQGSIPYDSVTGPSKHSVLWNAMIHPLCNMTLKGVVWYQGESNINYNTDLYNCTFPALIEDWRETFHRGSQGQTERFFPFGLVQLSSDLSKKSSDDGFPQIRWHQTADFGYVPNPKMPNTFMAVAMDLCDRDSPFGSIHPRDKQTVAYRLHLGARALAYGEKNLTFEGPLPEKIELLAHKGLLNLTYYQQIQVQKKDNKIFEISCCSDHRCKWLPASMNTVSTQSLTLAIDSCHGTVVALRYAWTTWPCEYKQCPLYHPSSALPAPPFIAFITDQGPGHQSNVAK
mABHD4 FP – ABHD4 inhibitors, primary screen, biochemical, fluorescence polarization, mouse; purified mABHD4, FP-Rh probe fluorescence polarization; inhibition, % at 8.92 µM; actives 0.54% (n = 370,000);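 active means inhibition exceeding the mean over every tested compound plus 3 SD, cut at about 30% in these data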;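 further: 0% = plate median of compound wells and 100% = S159A mutant with DMSO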
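Test system: mouse ABHD4 enzyme, wild type. Reagent: FP-Rh fluorescent activity-based probe, added after compound pre-incubation. Timing: pre-incubation 45 min, probe exposure 60 min, at 25 °C. Technique: FP readout, ex 525 nm / em 598 nm. Benchmarks: high control S159A mutant with DMSO, low control median of compound wells.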
HTRA1 inh – HTRA1 serine protease inhibitors, primary screen, biochemical, fluorescence polarization, HTS. Q92743. recombinant HTRA1, FP-rhodamine activity-based probe. inhibition, % at 5.96 µM. actives 0.5% (n = 340,000). AID 504803, 2011; in the data active means inhibition above about 36%;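 further: 0% = enzyme with DMSO and 100% = wells lacking enzyme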
PRMT1 FP inh – PRMT1 methyltransferase inhibitors, primary screen, biochemical, fluorescence polarization | Protein arginine N-methyltransferase 1 (Homo sapiens), Q99873 | recombinant PRMT1, activity-based probe fluorescence polarization | inhibition, % at 2.79 µM | actives 1.3% (n = 370,000) | AID 652257, 2013;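 active means inhibition above about 21% made by adding two undisclosed values, limit read from the data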
SIAE confirm – human SIAE inhibitors, retest, confirmation, biochemical, fluorescence polarization, FP-Rh probe, triplicate; inhibition, % at 9.66 µM; SIAE FP-Rh activity-based probe; actives 13% (n = 2,300); shares compounds with SIAE primary;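 active means mean inhibition of the replicates above the hit cutoff set in the primary screen, cut at about 17% in these data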;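 further: 0% = SIAE with DMSO and probe and 100% = probe without SIAE; inhibitors lower polarization as more probe stays unbound to SIAE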
* hit, by the source's call; · = no result shown.

SMILES	TCR CD3 inh	SIAE primary	mABHD4 FP	HTRA1 inh	PRMT1 FP inh	SIAE confirm
Cc1cc(C)c(NC(=O)C2=COCCO2)c(C)c1	-1	17*	1	2	-2	4
CCOC(=O)c1c2ccccc2[n+]([O-])n1CCO	-3	9	4	-3	-3	·
CC(CNC(=O)CN1C(=O)NC2(CCOc3ccccc32)C1=O)c1ccccc1 (stereo unspecified)	5	82*	6	-3	3	-2
C[C@H](NC(=O)CCC1CCC(=O)N1)c1ccccc1 (stereo partly specified)	5	-2	2	-6	-1	·
Cc1ccc(C(=O)CC(=O)c2ccccc2C)c(O)c1	-10	4	-2	23	0	·
COc1cccc(/C=N/Nc2nc(Nc3ccc([N+](=O)[O-])cc3)nc(N3CCCC3)n2)c1O	-2	19*	8	·	4	-8
CCOc1ccccc1NC(=S)N(CCCN1CCOCC1)Cc1cn(C)c2ccccc12	-4	4	13	-11	2	·
CCCCN1CC(=O)N2[C@H]3c4ccccc4OC[C@@H]3[C@H](C(=O)OCC)[C@]2(C)C1=O	1	-2	4	1	1	·
Cc1ccn2c(=O)nc(SCC(=O)N3CCN(c4ccccc4)CC3)nc2c1	7	18*	2	2	1	6
COc1ccc(OC)c(NC(=O)CSc2nc3[nH]c(=O)cc(O)c3s2)c1	6	19*	16	-3	14	-3
Cc1ccc(NC(=O)CC2SC(=NC3CCCCC3)NC2=O)cc1 (stereo unspecified)	0	-2	-18	-5	8	·
O=C(OC12CCCN(C1)/C(=C/c1cccnc1)C2)c1ccc(F)cc1 (stereo unspecified)	·	-1	1	·	-1	·
COc1cc(/C=N/NC(=O)c2ccc(N)cc2)ccc1OC(=O)c1cccc(C)c1	1	22*	5	-29	-4	-2
COc1ccc(C(=O)OCC(=O)c2c[nH]c3ccccc23)cc1OC	-2	1	0	-12	1	·
CC1=C(C(=O)Nc2cc(C(=O)N3CCN(c4ccc(Cl)cc4)CC3)ccc2C)SCCO1	2	19*	8	-5	3	-1
CS(=O)(=O)N(CC(=O)NCCSC1CCCCC1)c1cccc(F)c1	-2	18*	8	0	-1	1
NC(=O)c1ncn([C@@H]2O[C@H](C(=O)N[C@H](Cc3c[nH]c4ccccc34)C(=O)N3CCN(C(=O)N4CCOCC4)CC3)[C@@H](O)[C@H]2O)n1	2	52*	9	·	1	33*
Cc1[nH]c2ccccc2c1CC(=O)Nc1ccc(Nc2ccncc2)cc1	-1	34*	3	·	-6	25*
CCc1nc2ccc(C(=O)NCCc3ccccn3)cn2c1N(C)Cc1ccc(N(C)C)cc1	-2	23*	3	·	2	4
COc1ccc(N2C(=O)C3CC(C)=C(C)CC3C2=O)c(OC)c1 (stereo unspecified)	1	6	-6	0	3	·
O=C1[C@@H](C2CC2)[C@@H]2c3ccccc3C=NN2[C@@H]2c3ccccc3C=NN12	·	23*	-2	·	-3	-3
O=C(O)/C=C/c1cn(Cc2ccccc2)nc1-c1ccccc1	2	19*	-3	3	-2	2
Cc1ccc(C(=O)Nc2ccc(Cl)cc2C(F)(F)F)c(Cl)c1	10	1	-1	-1	-2	·
Cc1c(Br)c([N+](=O)[O-])nn1CC(=O)NCc1cccnc1	-3	2	-5	7	-3	·
COc1ccccc1NC(=S)NCCc1ccc(S(N)(=O)=O)cc1	5	2	2	-2	-5	·
SMILES	TCR CD3 inh	SIAE primary	mABHD4 FP	HTRA1 inh	PRMT1 FP inh	SIAE confirm
O=C1NC[C@@H](CCCCN2C[C@H](Cc3ccccc3)N(CCC3CCCCC3)C(=O)C2=O)N(CC2CCCCC2)C1=O	-2	0	12	·	3	·
S=c1[nH]c2nc(Cl)c(Cl)nc2[nH]1	3	3	4	4	3	·
CN(Cc1ccccc1Br)C(=O)CN1C(=O)NC2(CCCCCC2)C1=O	-1	19*	-1	-7	-3	3
CCC/C(=N/NC(=O)c1ccccc1Cl)c1ccccc1	3	17*	1	-2	-7	0
CN1CCN(NC(=O)CN2C(=O)/C(=C/c3ccccc3Cl)SC2=S)CC1	-27	-12	-7	-18	16	·
COc1ccc(C(=O)N(c2ccc(C)cc2)C2C=CS(=O)(=O)C2)cc1OC (stereo unspecified)	4	20*	-6	4	-4	-5
Cn1cccc1-c1cc(C(=O)N/N=C/c2cc(Br)ccc2O)[nH]n1	-2	24*	2	22	0	-6
CC(=O)N1N=C(c2cccc(NS(C)(=O)=O)c2)CC1c1cccs1 (stereo unspecified)	-1	-4	11	1	1	·
O=C(NNC(=O)c1ccc2c(=O)n3c(nc2c1)CCC3)c1ccc(F)cc1	-1	23*	2	2	-3	3
NC(=O)c1nsc(C(=O)N(Cc2ccc(F)cc2)C(C(=O)NCC2CCCO2)c2ccc(O)cc2)c1N (stereo unspecified)	-3	0	-1	1	2	·
COC(=O)[C@@]1(Cc2ccccc2)[C@H]2C(=O)N(C)C(=O)[C@H]2[C@H]2CN=C(SCC3CC3)N21	5	1	-3	7	0	·
CC1CCc2onc(C(=O)NCc3ccco3)c2C1 (stereo unspecified)	7	21*	3	5	-4	3
CN1CCN(S(=O)(=O)c2cccc(C(=O)Oc3ccccc3Cl)c2)CC1	-8	4	5	0	4	·
CCOC(=O)CCC(=O)N1CCOCCN(C(=O)CCC(=O)OCC)CCOCC1	8	19*	4	0	0	6
O=C(O)CN1C(=O)/C(=C/C=C/c2ccccc2)SC1=S	5	6	1	0	8	·
COc1ccc(/C=C2\SC(c3ccc(C)cc3)=NC2=O)cc1OC	3	-10	4	-14	19	·
O=C1Nc2ccccc2C1=Nc1ccc2[nH]c3ccccc3c2c1	4	17*	28	20	8	2
O=C(O)c1cn(-c2ccc(F)c(F)c2)c2c(F)c(F)c(F)c(F)c2c1=O	6	20*	2	-5	3	2
O=C1c2ccccc2C(c2nnnn2-c2ccc3c(c2)OCCO3)N1Cc1cccnc1 (stereo unspecified)	2	25*	3	·	-2	0
C#CC[N+](C)(C)CCCCCCCC	-11	-4	-7	5	4	·
CC(C)(C)OC(=O)N[C@@H](Cc1ccccc1)c1nnc(SCC(=O)O)o1	-3	6	-2	0	-1	·
